High-throughput results (PubChem)
aDG glyco act – alpha-DG glycosylation activation; actives 0.22% (n = 360,000); activation, % at 10 µM; Pro5-aDG cells, alpha-DG glycosylation AlphaScreen (IIH6); 0% Pro5, 100% B10-LARGE cell signal;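 active = activation of at least 8% versus controls, or a plate z-score of at least 8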;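 note: Pro5 are CHO cells carrying HIG-tagged alpha-DG that lacks glycosylation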
NR2E3 ag-1 – NR2E3 (human) agonism; Q9Y5X4; GST-NR2E3/biotin-RetCOR TR-FRET, 1536-well; inhibition of corepressor binding, % at 4.78 µM; actives 0.12% (n = 320,000);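 active = percent inhibition above the cutoff of mean plus 3 SD of all tested compounds, set per screening campaign, cut at about 20% in these data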;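 note: 0% = DMSO wells and 100% = biotin wells as full block of FRET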
Target sequence (Q9Y5X4 whole entry, looked up): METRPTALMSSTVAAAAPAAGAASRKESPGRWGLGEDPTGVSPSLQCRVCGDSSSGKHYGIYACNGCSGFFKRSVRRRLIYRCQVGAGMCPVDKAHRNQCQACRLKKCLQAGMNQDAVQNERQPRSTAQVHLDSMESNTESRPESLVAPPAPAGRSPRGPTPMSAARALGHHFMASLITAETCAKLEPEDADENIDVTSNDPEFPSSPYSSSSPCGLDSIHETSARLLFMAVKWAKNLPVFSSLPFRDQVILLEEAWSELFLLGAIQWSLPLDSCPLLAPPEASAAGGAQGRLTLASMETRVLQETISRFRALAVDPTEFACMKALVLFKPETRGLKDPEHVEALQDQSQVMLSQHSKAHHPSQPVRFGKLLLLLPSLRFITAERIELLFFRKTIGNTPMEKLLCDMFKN
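Test system – NR2E3–RetCOR corepressor complex · Quantity – NR2E3 fusion 1.35 nM · Buffer or medium – Tris pH 7.5 · Incubation – Compound–protein incubation for 5 h at 4 °C · Technique – TR-FRET, Eu(K)-anti-GST donor, streptavidin-D2 acceptor, ex 340, em 617/671 nm · Evaluation – percent inhibition of 671/617 nm emission ratio versus biotin and DMSO controls · Plate – 1536-well format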
Jurkat NFkB inh – lowers PMA/ionomycin-induced NF-kB signal in Jurkat cells | PMA/ionomycin-induced NF-kB luciferase reporter, luminescence | inhibition, % at 4 µM | actives 0.53% (n = 330,000); in the data active = inhibition above about 50%
NR2E3 ag-2 – activates human NR2E3 receptor; Q9Y5X4; CHO-S Gal4-NCOR/VP16-NR2E3 two-hybrid, luciferase; inhibition of corepressor binding, % at 3.98 µM; actives 0.35% (n = 360,000); AID 602229;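 active = inhibition above the mean of all tested compounds plus 3 SD, cut at about 70% in these data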;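 note: 0% = DMSO with NR2E3 transfected cells and 100% = cells lacking NR2E3 construct; higher means lower luciferase signal from less NR2E3 corepressor binding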
697 NFkB inh – lowers PMA/ionomycin-induced NF-kB signal in 697 B cells | AID 435022 | 697 B-cell NF-kB luciferase reporter, 16 h | actives 0.33% (n = 330,000) | inhibition, % at 4 µM; in the data active = inhibition above about 35%
MPTP block – inhibitors of mitochondrial permeability transition pore; isolated mouse mitochondria, Ca2+ swelling absorbance, 30 min; inhibition, % at 10 µM; actives 1.4% (n = 360,000);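 active = inhibition of 50% or more, scaled per plate between neutral and stimulator controls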;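 note: 0% = DMSO wells given calcium and 100% = 1 mM EGTA wells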
697 NFkB conf – inhibitors of the PMA/ionomycin-induced NF-kB reporter in 697 B cells, retest | 697 B-cell NF-kB luciferase, 16 h | inhibition, % at 4 µM | shares compounds with 697 NFkB inh | actives 35% (n = 2,000) | AID 449746; in the data active = inhibition mostly above about 28%, no sharp cut-off; inactive = mostly below about 22%
NR2E3 ag confirm – confirmation of human NR2E3 agonists | inhibition, % at 3.98 µM | AID 624378 | actives 51% (n = 2,300) | CHO-S mammalian two-hybrid NR2E3-NCOR, luciferase luminescence | shares compounds with NR2E3 ag-2;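 active = average inhibition above a cutoff equal to the mean inhibition of all tested compounds plus one SD, cut at about 70% in these data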;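 note: 0% = DMSO in NR2E3 cells and 100% = DMSO in cells lacking NR2E3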
VP16 counter – counter-screen for NR2E3 agonists: GAL4-VP16 reporter inhibitors; inhibition, % at 3.98 µM; actives 29% (n = 2,300); CHO-S GAL4-VP16 luciferase reporter, luminescence; shares compounds with NR2E3 ag-2;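 active = mean inhibition above a cutoff equal to the average over all tested compounds plus one standard deviation, cut at about 70% in these data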;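 note: luciferase from a UAS reporter driven by GAL4-VP16 transactivation; 0% = DMSO with VP16-transfected cells and 100% = DMSO with cells lacking VP16; higher means less reporter light so more repression of VP16 activity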
Rh123 counter – Rhodamine 123 counter-screen of mitochondrial pore hits; shares compounds with MPTP block; isolated mitochondria, membrane potential, Rhodamine 123 fluorescence; inhibition, % at 10 µM; actives 78% (n = 5,000); in the data active = inhibition above about 22%;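 note: 0% = DMSO vehicle and 100% = positive control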
aDG conf – alpha-DG glycosylation activation, confirmation. Pro5-aDG cells, IIH6 AlphaLISA; scaled to LARGE-overexpressing B10 cells as 100%. shares compounds with aDG glyco act. activation, % at 10 µM (by protocol). AID 651671. actives 17% (n = 600);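 active = activation of at least 7% in one or more replicates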;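 note: cells exposed to compound for two days before detection; 0% = DMSO-treated Pro5 cells and 100% = DMSO-treated B10-LARGE cells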
Active calls of the source: *; i = inactive; . = no result shown. The list is not random: actives were taken first. Their share in the collection is about 2.4%.

SMILES	aDG glyco act	NR2E3 ag-1	Jurkat NFkB inh	NR2E3 ag-2	697 NFkB inh	MPTP block	NR2E3 ag confirm	VP16 counter	others
N#C/C(=C(/O)c1ccco1)c1nc2ccccc2s1	0	1	18	-49	-60	5	.	.
CCC(CC)C(=O)Nc1ccc(Sc2ccc([N+](=O)[O-])cc2)cc1	0	5	31	28	37*	95*	.	.	697 NFkB conf=30*;Rh123 counter=77*
Cc1cccc(Cn2c(N3CCN(C)CC3)nc3c2c(=O)n(C)c(=O)n3C)c1	0	-3	-6	-11	-51	-2	.	.
O=[N+]([O-])c1ccccc1N/N=C/c1cccc(O)c1O	0	0	-34	-35	i	5	.	.	697 NFkB conf=-190
CC(C)COc1cccc(-c2cc(C(=O)N/N=C/c3ccncc3)c3ccccc3n2)c1	0	.	8	-2	i	3	.	.	697 NFkB conf=i
O=C(NNC(=O)c1ccccc1O)c1ccc(Cl)c(S(=O)(=O)N2CCc3ccccc32)c1	4	0	-10	-24	85*	107*	.	.	697 NFkB conf=97*;Rh123 counter=76*
CCC(=O)Nc1cccc(-c2ccc(N3CCC(C)CC3)nn2)c1	0	4	-71	-125	-258	0	.	.	697 NFkB conf=-322
CCOC(=O)c1sc(NC(=O)c2cc(-c3ccccc3C)nc3ccccc23)c(C#N)c1C	0	4	6	39	36*	112*	.	.	697 NFkB conf=40*;Rh123 counter=87*
CCOc1ccc(-c2nc(CSCC(=O)NC3CC3)c(C)o2)cc1	0	2	0	109*	99*	0	95*	95*	697 NFkB conf=79*
O=S(=O)(Nc1ccc(Cl)cc1NS(=O)(=O)c1ccccc1)c1ccccc1	0	.	.	82*	.	89*	95*	65	Rh123 counter=65*
c1ccc(CC2CCN(c3ncnc4sccc34)CC2)cc1	2	.	.	80*	.	100*	97*	83*	Rh123 counter=98*
Cc1ncoc1C(=O)Nc1ncc([N+](=O)[O-])s1	0	2	-64	-56	-118	-1	.	.
Cc1ccc2nc(-c3ccccc3O)c(Nc3ccc4c(c3)OCCO4)n2c1	0	-2	26	-4	-69	1	.	.
COC(=O)c1ccc(C(=O)OC)c(NC(=O)C2CCCO2)c1 (stereo not given)	0	-1	13	6	7	1	.	.
CCCc1ccc(C(C)NC(=S)NC2CCCCC2)cc1 (stereo not given)	4	.	27	51	-9	38	42	51
C/C(=N\NC1=NCCN1)c1ccccc1	0	1	-16	-5	4	2	.	.
COc1ccc(NS(=O)(=O)c2ccc(-c3coc(C)n3)cc2)cc1OC	2	2	36	108*	41*	98*	99*	87*	697 NFkB conf=59*;Rh123 counter=83*
CC(=O)Nc1ccc(S(=O)(=O)NCC(=O)OCC(=O)NNC(=O)c2ccccc2)cc1	0	4	1	-22	16	0	.	.
O=C(NCCCN1CCOCC1)c1cc(-c2ccc(Br)cc2)on1	0	0	3	18	63*	0	.	.	697 NFkB conf=38*
Cc1cc(C)c(S(=O)(=O)NCc2ccncc2)c(C)c1	6.3*	-5	46	69	58*	87*	88*	77*	697 NFkB conf=41*;Rh123 counter=72*
OCC1OC(n2ccc3c2ncn2ncnc32)C(O)C1O (stereo not given)	0	.	.	57	.	0	7	13
CCn1c(SCc2ccccc2Cl)nc2nc3c(cc2c1=O)CCCC3	0	.	.	-20	.	3	.	.
Cn1c(=N)n(CC(=O)c2ccc(Br)cc2)c2ccccc21	4.8*	-2	-92	-158	-344	0	.	.	697 NFkB conf=-283;aDG conf=6.1*
O=C(c1ccccc1)c1ccccc1C(=O)N1CCN(C(=O)c2ccccc2)CC1	0	2	2	-15	15	1	.	.
CC1CC(C)CN(c2ncnc3c2cnn3Cc2ccc(Cl)cc2)C1 (stereo not given)	0	-2	-3	10	-36	0	.	.
SMILES	aDG glyco act	NR2E3 ag-1	Jurkat NFkB inh	NR2E3 ag-2	697 NFkB inh	MPTP block	NR2E3 ag confirm	VP16 counter	others
Cc1cc(C)n2c(Nc3c(C)cccc3C)c(-c3ccccn3)nc2n1	1	.	.	-1	.	0	.	.
CCOC(=O)[C@@H]1[C@H]2COc3ccc(Br)cc3[C@@H]2N2C(=O)N(c3cccc(Cl)c3)C(=O)[C@]12C	0	-2	11	7	6	3	.	.
O=C(CCCN1C(=O)/C(=C/c2ccc3c(c2)OCO3)SC1=S)Nc1ccc(C(=O)O)cc1	0	2	20	51	78*	0	34	64	697 NFkB conf=78*
Cn1nnnc1Sc1ncnc2scc(-c3cccc4ccccc34)c12	0	.	-22	60	-56	-2	59	69
O=C1c2ccccc2C(=O)N1CC(O)COc1ccc(Br)cc1 (stereo not given)	0	-2	14	-14	0	2	.	.
CCOC(=O)C/C(N)=N/NC(=O)c1ccc(Cl)cc1Cl	0	6	5	15	11	-1	.	.
COc1cc(C(=O)OCC(=O)Nc2ccc(S(=O)(=O)N3CCCC3)cc2)cc(OC)c1OC	0	.	-3	22	12	-1	.	.
O=C(Nc1ccc(N2CCCC2)cc1)c1cccc(F)c1	0	-2	-136	-120	-327	0	.	.	697 NFkB conf=-241
COc1ccc(/C=C(\NC(=O)c2ccco2)C(=O)NCc2ccco2)cc1	0	1	4	6	2	1	.	.
CSc1ccc(-c2nc(CSCC(=O)NCCCN3CCCC3=O)c(C)o2)cc1	1	1	9	32	7	0	.	.
N#C/C(=N/Nc1ccc(OC(F)(F)F)cc1)C(N)=S	0	-1	-39	93*	-61	83*	93*	58	Rh123 counter=87*
COc1cccc(NC(=O)Nc2ccc(Cc3ccncc3)cc2)c1	0	-3	-16	55	-8	45	42	30
N=c1c(S(=O)(=O)c2ccc(Cl)cc2)cc2c(=O)n3ccccc3nc2n1C1CCCCC1	-1	-1	12	-23	19	2	.	.
Cc1ccc2c(c1)COc1c3ccc(C(=O)NCCO)cc3nn1-2	0	0	-74	-132	-252	1	.	.	697 NFkB conf=-320
